{"source": "paper PMC10201403", "about": "(Bioorganic & medicinal chemistry, 2023)", "key": {"C. parvum [1]": {"system": "C. parvum", "settings": "acute and chronic mouse models; cited from earlier work"}, "C. parvum [2]": {"system": "C. parvum", "settings": "dairy calf; cited from earlier work"}, "C. hominis": {"system": "C. hominis", "settings": "gnotobiotic piglet; cited from earlier work"}, "C. parvum [3]": {"system": "C. parvum", "experiment": "In vitro Cryptosporidium parvum-infected HCT-8 cell assay", "type": "cell-based", "settings": "for LipE (pEC50 minus logP): Cp pEC50 and calculated logP; for EC50: Cryptosporidium parvum, HCT-8, read-out: EC50 in the Cp HCT-8 assay; for potency in the Cp HCT-8 assay, in words: C. parvum in HCT-8 cells"}, "Cryptosporidium": {"system": "Cryptosporidium", "settings": "cited from earlier work"}, "[4]": {"biological_target": "human potassium channel hERG (Homo sapiens, UniProt Q12809)", "sequence (Q12809 whole entry)": "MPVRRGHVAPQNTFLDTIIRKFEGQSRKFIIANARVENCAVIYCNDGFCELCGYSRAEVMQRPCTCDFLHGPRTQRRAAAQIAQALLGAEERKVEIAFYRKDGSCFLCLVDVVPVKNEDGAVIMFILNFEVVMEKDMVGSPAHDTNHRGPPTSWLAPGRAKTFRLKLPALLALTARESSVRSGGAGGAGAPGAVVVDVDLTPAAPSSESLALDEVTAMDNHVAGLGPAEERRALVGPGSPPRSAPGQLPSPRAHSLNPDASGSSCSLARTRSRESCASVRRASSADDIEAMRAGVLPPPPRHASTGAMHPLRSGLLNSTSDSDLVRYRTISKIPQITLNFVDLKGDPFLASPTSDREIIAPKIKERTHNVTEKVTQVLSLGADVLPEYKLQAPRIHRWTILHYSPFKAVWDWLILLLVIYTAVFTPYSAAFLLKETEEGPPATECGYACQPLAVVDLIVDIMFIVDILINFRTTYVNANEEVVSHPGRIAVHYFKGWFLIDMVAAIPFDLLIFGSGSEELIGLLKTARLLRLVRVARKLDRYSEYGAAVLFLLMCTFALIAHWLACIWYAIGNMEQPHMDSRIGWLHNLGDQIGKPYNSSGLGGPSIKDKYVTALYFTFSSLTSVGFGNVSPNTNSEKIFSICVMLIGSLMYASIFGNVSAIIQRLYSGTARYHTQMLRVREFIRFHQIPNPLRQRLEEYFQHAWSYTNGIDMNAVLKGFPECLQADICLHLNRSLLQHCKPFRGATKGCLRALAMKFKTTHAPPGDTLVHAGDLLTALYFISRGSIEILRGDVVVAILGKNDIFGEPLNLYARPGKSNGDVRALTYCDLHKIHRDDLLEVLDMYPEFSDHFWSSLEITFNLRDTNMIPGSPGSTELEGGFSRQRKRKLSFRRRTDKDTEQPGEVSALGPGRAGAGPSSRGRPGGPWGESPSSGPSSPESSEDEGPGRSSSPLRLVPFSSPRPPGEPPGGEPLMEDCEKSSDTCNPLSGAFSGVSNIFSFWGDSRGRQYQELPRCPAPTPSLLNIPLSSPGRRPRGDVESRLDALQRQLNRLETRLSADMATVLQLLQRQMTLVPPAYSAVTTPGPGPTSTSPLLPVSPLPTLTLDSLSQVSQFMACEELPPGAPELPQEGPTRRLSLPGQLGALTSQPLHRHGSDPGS", "experiment": "[3H]-dofetilide competitive binding assay", "settings": "10 μM", "how_it_was_run": "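Radioligand competition on the human hERG potassium channel: test compound competes with [³H]-dofetilide, and binding is reported as percent inhibition of [³H]-dofetilide binding. Run by an outside contract laboratory.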"}, "hERG channel": {"biological_target": "hERG channel (Homo sapiens, UniProt Q12809)", "sequence (Q12809 whole entry)": "as above", "experiment": "hERG-CHO automated patch clamp electrophysiology assay", "type": "cell-based", "settings": "10 μM"}}, "note": "Several values for one entry are separate records, joined by “and”; a condition that tells them apart may be missing. Identical values can stand only once. Entries after “also recorded” stand apart in the source; their conditions may differ. Counter-ions that a name gives are not always drawn. Like-named read-outs stand apart in the source and are kept apart here."}
{"smiles": "O=C(Nc1ccc(Cl)cc1)N1CCN(c2ccc3nncn3n2)CC1", "note": "[Compound 1]", "values": [{"measurement": "oral efficacy in vivo", "setting": "C. parvum [1]", "value": "oral efficacy"}, {"measurement": "oral efficacy in vivo", "setting": "C. parvum [2]", "value": "oral efficacy"}, {"measurement": "oral efficacy in vivo", "setting": "C. hominis", "value": "oral efficacy"}]}
{"smiles": "O=C(Cc1ccc(Cl)c(Cl)c1)N1CCN(c2ccc3nncn3n2)CC1", "note": "[Compound 2a, 1-(4-([1,2,4]triazolo[4,3-b]pyridazin-6-yl)piperazin-1-yl)-2-(3,4-dichlorophenyl)ethanone]", "values": [{"measurement": "LipE (pEC50 minus logP)", "setting": "C. parvum [3]", "value": 3.3}, {"measurement": "efficacy in vivo", "setting": "Cryptosporidium", "value": "efficacious in vivo"}]}
{"smiles": "O=C(Cc1ccc(Cl)c(Cl)c1)N1CCNCC1", "note": "[Compound 4, 2-(3,4-dichlorophenyl)-1-(piperazin-1-yl)ethanone hydrochloride]", "values": [{"measurement": "EC50", "setting": "C. parvum [3]", "value": "≥ 20", "unit": "µM"}]}
{"smiles": "CC(C)(C)OC(=O)N1CCN(C(=O)Cc2ccc(Cl)c(Cl)c2)CC1", "note": "[Compound 5, tert-Butyl 4-(2-(3,4-dichlorophenyl)acetyl)piperazine-1-carboxylate]", "values": [{"measurement": "EC50", "setting": "C. parvum [3]", "value": "≥ 20", "unit": "µM"}]}
{"smiles": "O=C(Cc1ccc(Cl)c(Cl)c1)N1CCN(c2ccccc2)CC1", "note": "[Compound 6a, 2-(3,4-dichlorophenyl)-1-(4-phenylpiperazin-1-yl)ethanone]", "values": [{"measurement": "effect in the hERG binding assay, in words", "setting": "[4]", "value": "does not exhibit significant effect"}]}
{"smiles": "O=C(Cc1ccc(Cl)c(Cl)c1)N1CCN(c2ncc([N+](=O)[O-])s2)CC1", "note": "[Compound 13, 2-(3,4-dichlorophenyl)-1-(4-(5-nitrothiazol-2-yl)piperazin-1-yl)ethanone]", "values": [{"measurement": "potency in the Cp HCT-8 assay, in words", "setting": "C. parvum [3]", "value": "weakly potent"}]}
{"smiles": "O=C(Cc1ccc(Cl)c(Cl)c1)N1CCN(C2=Nn3cnnc3CC2)CC1", "note": "[Compound 17a, 2-(3,4-dichlorophenyl)-1-(4-(7,8-dihydro-[1,2,4]triazolo[4,3-b]pyridazin-6-yl)piperazin-1-yl)ethanone]", "values": [{"measurement": "LipE (pEC50 minus logP)", "setting": "C. parvum [3]", "value": 4.13}, {"measurement": "fold less potent than 2a (SLU-2633)", "setting": "C. parvum [3]; ratio of Cp EC50 values", "value": "7 fold and ~ 7 fold"}, {"measurement": "reduction of inhibition in hERG patch-clamp assay relative to 2a (SLU-2633)", "setting": "hERG channel", "value": "about two-fold"}]}
{"smiles": "O=C(Nc1ccc(Cl)c(Cl)c1)N1CCN(C2=Nn3cnnc3CC2)CC1", "note": "[Compound 17b, N-(3,4-dichlorophenyl)-4-(7,8-dihydro-[1,2,4]triazolo[4,3-b]pyridazin-6-yl)piperazine-1-carboxamide]", "values": [{"measurement": "fold potency reduction compared to urea 2b", "setting": "C. parvum [3]; ratio of Cp EC50 values", "value": "~ 20 fold"}]}
{"smiles": "O=C(Cc1ccc(Cl)c(Cl)c1)N1CCN(c2ccc3nccn3n2)CC1", "note": "[Compound 18a, 2-(3,4-dichlorophenyl)-1-(4-(imidazo[1,2-b]pyridazin-6-yl)piperazin-1-yl)ethanone]", "values": [{"measurement": "potency in the Cp HCT-8 assay, in words", "setting": "C. parvum [3]", "value": "drastically reduced the potency"}]}
{"smiles": "O=C(Nc1ccc(Cl)c(Cl)c1)N1CCN(c2ccc3nccn3n2)CC1", "note": "[Compound 18b, N-(3,4-dichlorophenyl)-4-(imidazo[1,2-b]pyridazin-6-yl)piperazine-1-carboxamide]", "values": [{"measurement": "potency in the Cp HCT-8 assay, in words", "setting": "C. parvum [3]", "value": "drastically reduced the potency"}]}
{"smiles": "O=C(Cc1ccc(Cl)c(Cl)c1)N1CCN(c2ccn3nccc3n2)CC1", "note": "[Compound 19, 2-(3,4-dichlorophenyl)-1-(4-(pyrazolo[1,5-a]pyrimidin-5-yl)piperazin-1-yl)ethanone]", "values": [{"measurement": "EC50", "setting": "C. parvum [3]", "value": "20 to 30", "unit": "µM"}]}
{"smiles": "O=C(Nc1ccc(Cl)c(Cl)c1)N1CCN(c2cn3ccnc3cn2)CC1", "note": "[Compound 20, N-(3,4-dichlorophenyl)-4-(imidazo[1,2-a]pyrazin-6-yl)piperazine-1-carboxamide]", "values": [{"measurement": "EC50", "setting": "C. parvum [3]", "value": "20 to 30", "unit": "µM"}]}
{"smiles": "O=C(Cc1ccc(Cl)c(Cl)c1)N1CCN(c2ccc3nonc3c2)CC1", "note": "[Compound 24, 1-(4-(benzo[c][1,2,5]oxadiazol-5-yl)piperazin-1-yl)-2-(3,4-dichlorophenyl)ethanone]", "values": [{"measurement": "EC50", "setting": "C. parvum [3]", "value": "20 to 30", "unit": "µM"}]}
{"smiles": "O=C(Nc1ccc(Cl)c(Cl)c1)N1CCN(c2nc3ccccc3[nH]2)CC1", "note": "[Compound 28, 4-(1H-benzo[d]imidazol-2-yl)-N-(3,4-dichlorophenyl)piperazine-1-carboxamide]", "values": [{"measurement": "potency in the Cp HCT-8 assay, in words", "setting": "C. parvum [3]", "value": "did not yield better potency"}]}
{"smiles": "O=C(Cc1ccc(Cl)c(Cl)c1)N1CCN(c2nc3ccccc3o2)CC1", "note": "[Compound 29a, 1-(4-(benzo[d]oxazol-2-yl)piperazin-1-yl)-2-(3,4-dichlorophenyl)ethanone]", "values": [{"measurement": "potency in the Cp HCT-8 assay, in words", "setting": "C. parvum [3]", "value": "did not yield better potency"}]}
{"smiles": "O=C(Cc1ccc(Cl)c(Cl)c1)N1CCN(c2nc3ccccc3s2)CC1", "note": "[Compound 29b, 1-(4-(benzo[d]thiazol-2-yl)piperazin-1-yl)-2-(3,4-dichlorophenyl)ethanone]", "values": [{"measurement": "potency in the Cp HCT-8 assay, in words", "setting": "C. parvum [3]", "value": "did not yield better potency"}]}
{"smiles": "Nc1nc2nc(N3CCN(C(=O)Cc4ccc(Cl)c(Cl)c4)CC3)ccc2s1", "note": "[Compound 31b, 1-(4-(2-aminothiazolo[4,5-b]pyridin-5-yl)piperazin-1-yl)-2-(3,4-dichlorophenyl)ethanone]", "values": [{"measurement": "potency in the Cp HCT-8 assay, in words", "setting": "C. parvum [3]", "value": "low micromolar range; also recorded: modestly potent"}, {"measurement": "fold more potent than methyl analog 31a", "setting": "C. parvum [3]; ratio of Cp EC50 values", "value": 5, "unit": "fold"}]}
